The values that follow come from ChEMBL document CHEMBL3259739, “Synthesis and structure-activity relationship of trisubstituted thiazoles as Cdc7 kinase inhibitors” (Eur J Med Chem, 2014).

A short description of series [1]: Volume of distribution at steady state in Sprague-Dawley rat at 2 mg/kg, iv. The format is ADME, organism-based. More on the design: dose 2 mg/kg, route intravenous. To be noted: in vivo, read-out: Vdss.
Series [2] has as its target CDC7/DBF4 (Cell division cycle 7-related protein kinase/Activator of S phase kinase) (Homo sapiens, UniProt O00311). Briefly: Inhibition of Cdc7/Dbf4 (unknown origin) using 0.222 uM of ATP as substrate by AlphaScreen assay. The format is protein-complex assay. (Alpha assays give light when donor and acceptor beads are brought close together.)
A short description of series [3]: Oral bioavailability in Sprague-Dawley rat at 5 mg/kg. Particulars: in vivo. The series is classed as ADME, organism-based. The gist of the method: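 Male Sprague-Dawley rats given 5 mg/kg orally in 2% HPMC, 1% Tween80, pH2 (an iv arm received 2 mg/kg in DMSO). Plasma was sampled from 0.25 to 24 h and analyzed by LC/MS.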
Series [4] has as its system MDR1. Briefly: Efflux ratio of permeability of the compound in pig LLC-PK1 cells expressing MDR1. The series is classed as ADME, cell-based, Sus scrofa.

Chain of CDC7/DBF4 (Cell division cycle 7-related protein kinase/Activator of S phase kinase) (Q9UBU7 whole entry): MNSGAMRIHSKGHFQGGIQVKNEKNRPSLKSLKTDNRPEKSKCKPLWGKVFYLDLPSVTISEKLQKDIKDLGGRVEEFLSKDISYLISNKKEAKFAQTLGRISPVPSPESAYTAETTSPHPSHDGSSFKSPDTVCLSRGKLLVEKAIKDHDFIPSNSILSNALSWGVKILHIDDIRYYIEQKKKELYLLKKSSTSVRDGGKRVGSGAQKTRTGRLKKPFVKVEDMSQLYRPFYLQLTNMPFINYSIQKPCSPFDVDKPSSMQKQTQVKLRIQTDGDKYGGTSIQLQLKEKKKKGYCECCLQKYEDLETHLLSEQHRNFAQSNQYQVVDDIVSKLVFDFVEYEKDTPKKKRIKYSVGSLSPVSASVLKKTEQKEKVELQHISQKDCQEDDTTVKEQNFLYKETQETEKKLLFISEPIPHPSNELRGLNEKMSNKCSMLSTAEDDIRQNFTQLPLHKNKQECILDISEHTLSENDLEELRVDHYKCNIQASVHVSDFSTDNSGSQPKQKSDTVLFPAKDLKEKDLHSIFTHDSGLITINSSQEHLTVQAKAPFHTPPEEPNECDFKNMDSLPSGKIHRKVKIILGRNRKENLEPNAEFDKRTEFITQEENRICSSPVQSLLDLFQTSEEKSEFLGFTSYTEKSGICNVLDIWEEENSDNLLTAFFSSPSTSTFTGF
Chain of CDC7/DBF4 (Cell division cycle 7-related protein kinase/Activator of S phase kinase) (O00311 whole entry): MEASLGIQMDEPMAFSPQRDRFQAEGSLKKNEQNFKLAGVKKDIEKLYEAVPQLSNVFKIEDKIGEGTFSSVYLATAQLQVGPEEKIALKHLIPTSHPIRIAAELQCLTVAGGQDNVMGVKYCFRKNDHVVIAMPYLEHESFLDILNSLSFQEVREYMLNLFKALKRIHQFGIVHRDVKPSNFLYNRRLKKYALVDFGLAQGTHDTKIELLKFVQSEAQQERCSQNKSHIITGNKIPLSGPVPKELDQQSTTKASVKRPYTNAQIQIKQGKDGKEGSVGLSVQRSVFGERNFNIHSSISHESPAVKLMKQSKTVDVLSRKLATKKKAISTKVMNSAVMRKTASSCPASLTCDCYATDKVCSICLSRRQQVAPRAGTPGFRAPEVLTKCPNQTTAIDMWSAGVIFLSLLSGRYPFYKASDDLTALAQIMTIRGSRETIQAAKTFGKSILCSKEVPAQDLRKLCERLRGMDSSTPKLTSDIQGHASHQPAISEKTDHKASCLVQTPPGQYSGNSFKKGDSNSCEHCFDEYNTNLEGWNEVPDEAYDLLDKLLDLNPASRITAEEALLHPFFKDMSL

A word on the IC50: it is the concentration at which inhibition is half-maximal. Low readings indicate greater potency in that assay, high ones weaker potency in that assay. By bioavailability is commonly meant the share of a dose that reaches the circulation, judged against a reference dose that is usually intravenous. The low end stands for little systemic uptake, the high end for much systemic uptake. For `NC(=O)c1sc(-c2ccnc(N)n2)nc1-c1ccc(Cl)cc1Cl`, the Vd in series [1] stood at 4.43 L/kg. This molecule returned an IC50 in series [2] of 35 nM. The molecule further gave a bioavailability in series [3] of 6.58%.
Broadly, the efflux ratio is the permeability from basolateral to apical divided by that in the opposite direction, in the common usage. With `CCOC(=O)c1sc(-c2ccncc2)nc1O`, the efflux ratio in series [4] worked out at 1.
